# Laboratory results taken from ChEMBL document CHEMBL4619796, “Discovery of 3-Quinazolin-4(3H)-on-3-yl-2,N-dimethylpropanamides as Orally Active and Selective PI3Kα Inhibitors” (ACS Med Chem Lett, 2020).
# pIC50: −log10 of the molar value.
# Key:
# [1] = Dose normalized AUC (0 to last) in BALB/c mouse at 10 mg/kg, po by HPLC analysis; format: ADME, organism-based; details: in vivo
# [2] = Clearance in Sprague-Dawley rat at 1 mg/kg, iv by HPLC analysis; format: ADME, organism-based; details: in vivo
# [3] = biological target: T1, Phosphatidylinositol 4,5-bisphosphate 3-kinase catalytic subunit alpha isoform (Homo sapiens, UniProt P42336); assay: Inhibition of PI3Kalpha in human BT474 cells expressing P3KCA mutant assessed as reduction in AKT phosphorylation at residue S473 incubated for 2 hrs followed by insulin addition by ELISA; format: cell-based; details: bt-474
# Method in brief: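 Akt phosphorylation was measured in the PIK3CA mutant human breast ductal carcinoma BT-474 cell line, used as a PI3Kα-sensitive cellular readout. IC50 determined.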
# Target sequence in this assay (P42336 whole entry, looked up, canonical isoform): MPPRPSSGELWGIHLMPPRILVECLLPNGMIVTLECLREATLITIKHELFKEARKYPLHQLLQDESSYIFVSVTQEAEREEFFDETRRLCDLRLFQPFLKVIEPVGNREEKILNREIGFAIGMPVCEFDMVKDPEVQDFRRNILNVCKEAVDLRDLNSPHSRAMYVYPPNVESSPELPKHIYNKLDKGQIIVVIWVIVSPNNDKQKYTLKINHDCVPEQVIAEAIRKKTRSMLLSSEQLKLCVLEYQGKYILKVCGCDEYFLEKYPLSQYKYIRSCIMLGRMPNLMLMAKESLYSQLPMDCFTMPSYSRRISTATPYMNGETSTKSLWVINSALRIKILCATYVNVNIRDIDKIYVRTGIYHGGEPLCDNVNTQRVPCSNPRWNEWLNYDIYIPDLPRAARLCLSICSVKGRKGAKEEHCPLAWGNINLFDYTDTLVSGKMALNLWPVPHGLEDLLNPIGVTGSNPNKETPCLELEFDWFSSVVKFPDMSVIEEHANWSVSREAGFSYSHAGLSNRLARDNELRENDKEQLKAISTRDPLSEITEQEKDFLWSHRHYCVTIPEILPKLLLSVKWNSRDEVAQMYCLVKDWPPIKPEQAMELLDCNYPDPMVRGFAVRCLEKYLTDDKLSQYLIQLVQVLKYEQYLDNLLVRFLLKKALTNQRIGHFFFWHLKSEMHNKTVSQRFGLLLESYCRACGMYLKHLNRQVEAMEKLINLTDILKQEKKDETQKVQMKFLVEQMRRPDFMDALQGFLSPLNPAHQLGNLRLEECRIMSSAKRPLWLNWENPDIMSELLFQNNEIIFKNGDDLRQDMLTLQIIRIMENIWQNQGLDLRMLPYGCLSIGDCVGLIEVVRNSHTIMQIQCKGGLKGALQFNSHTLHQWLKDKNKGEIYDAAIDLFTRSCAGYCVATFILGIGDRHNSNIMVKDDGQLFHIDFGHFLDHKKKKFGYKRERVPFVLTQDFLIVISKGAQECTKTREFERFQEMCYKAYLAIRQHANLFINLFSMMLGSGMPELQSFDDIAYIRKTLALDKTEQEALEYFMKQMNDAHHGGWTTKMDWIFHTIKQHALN
# [4] = Metabolic stability in cynomolgus monkey liver microsomes assessed as parent compound remaining at 10 uM preincubated for 10 mins in water bath followed by NADPH addition and measured after 60 mins by LC-MS/MS analysis; format: ADME, Macaca fascicularis, Microsome; details: read-out: Stability
# BT-474 [5] = assay: Antitumor activity against PI3KCA mutant human BT474 cells xenografted in BALB/c nude mouse assessed as tumor growth inhibition at 40 mg/kg, po administered once daily and measured after 30 days by caliper method relative to control; format: functional; details: BT-474, po, 720 h, read-out: TGI
# [6] = biological target: T1, Phosphatidylinositol 4,5-bisphosphate 3-kinase catalytic subunit alpha isoform; assay: Inhibition of PI3Kalpha (unknown origin) using PIP2:3PS peptide as substrate preincubated for 15 mins followed by ATP addition at Km concentration and further incubated for 150 mins by ADP-Glo assay
# Target sequence in this assay (P42336 whole entry, canonical isoform): as the sequence (P42336 whole entry, looked up, canonical isoform) above
# BT-474 [7] = assay: Antitumor activity against PI3KCA mutant human BT474 cells xenografted in BALB/c nude mouse assessed as tumor growth inhibition at 30 mg/kg, po administered once daily for 21 days by caliper method relative to control; format: functional; details: BT-474, po, 504 h, read-out: TGI
# Method in brief: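 BT-474 (PIK3CA mutant human breast ductal carcinoma) subcutaneous xenografts in Balb/c nude mice. Oral dosing once daily for 21 days. Vehicle 0.5% MC + 0.2% Tween 80. Read-out is tumor growth inhibition.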
# BT-474 [8] = assay: Antitumor activity against PI3KCA mutant human BT474 cells xenografted in BALB/c nude mouse assessed as tumor growth inhibition at 15 mg/kg, po administered once daily and measured after 30 days by caliper method relative to control; format: functional; details: BT-474, po, 720 h, read-out: TGI
# [9] = Clearance in CD-1 mouse cryopreserved hepatocytes incubated for 10 mins under shaking condition by LC-MS/MS analysis; format: ADME, cell-based, Hepatocyte; details: read-out: CLH
compound,measurement,setting,value
CNC(=O)[C@H](C)Cn1cnc2ccc(-c3cnc(OC)c(NS(=O)(=O)c4ccc(F)cc4Cl)c3)cc2c1=O,AUClast/dose,[1],3090 nM·h
same,clearance,[2],5.28 mL/min/kg
same,pIC50,[3],7.92
same,"remaining at 1 h, 10 µM",[4],13.7%
same,inhibition in vivo at 40 mg/kg,BT-474 [5],90.7%
same,pIC50,[6],8.74
same,inhibition in vivo at 30 mg/kg,BT-474 [7],73%
same,inhibition in vivo at 15 mg/kg,BT-474 [8],62.5%
same,CLint scaled,[9],642 mL/min/kg
